In PMC6055826 (Chemistry (Weinheim an Der Bergstrasse, Germany), 2018):

Assays:
[1] = Metabolic stability assay, pooled rat liver microsomes; type: in vitro ADME; details: predicted maximum oral bioavailability
Outline: (§1)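 Metabolic stability measured in vitro in pooled liver microsomes (human, rat or mouse) or freshly harvested rat hepatocytes.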

[2] = Metabolic stability assay, pooled human liver microsomes; type: in vitro ADME; details: predicted maximum oral bioavailability
Outline: as §1

[3] = tested on: freshly harvested rat hepatocytes (rHep); experiment: Metabolic stability assay, freshly harvested rat hepatocytes; type: in vitro ADME; details: predicted maximum oral bioavailability
Outline: as §1

[4] = Metabolic stability assay, pooled mouse liver microsomes; type: in vitro ADME; details: predicted maximum oral bioavailability
Outline: as §1

[5] = logD by reversed-phase HPLC; type: physicochemical; details: pH 7.5
[6] = Bidirectional Caco2 permeability assay, 24-well format; type: in vitro ADME; details: human, Caco-2
Outline: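 Caco-2 monolayers run bidirectionally in a 24-well format, measuring apparent permeability both apical-to-basolateral (A-B) and basolateral-to-apical (B-A). Efflux ratio calculated as Papp B-A divided by Papp A-B.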

Hydrolytic stability = type: physicochemical; details: for Recovery [%] (pH): 24 hours with stirring
Outline: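 Test compound stirred for 24 hours in buffer at each of three pH values: pH 1 in HCl buffer, pH 7 in phosphate-buffered saline, and pH 10 in sodium borate buffer. Stability expressed as recovery of test compound.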

[7] = pH 7 (phosphate-buffered saline)

| F max (h/r/m)-LMs [%] [1] [%] | F max (h/r/m)-LMs [%] ([2]; listed as C00021) | F max rHep [%] [3] [%] | F max (h/r/m)-LMs [%] [4] [%] | chromatographic logD [5] | Papp A→B [6] [×10⁻⁶ cm/s] | efflux ratio [6] | Recovery [%] (pH) (Hydrolytic stability; pH 1 (HCl buffer)) | Recovery [%] (pH) (Hydrolytic stability; [7]) | Recovery [%] (pH) (Hydrolytic stability; pH 10 (sodium borate buffer)) | F max (h/r/m)-LMs [%] [2] [%] | hydrolytic stability (in words) (Hydrolytic stability; after 24 hours with stirring at pH 1, 7 and 10) | F max (h/r/m)-LMs [%] ([2]; listed as C00015) | Structure (SMILES) |
| --- | --- | --- | --- | --- | --- | --- | --- | --- | --- | --- | --- | --- | --- |
| 0.5 | 8.3 | 2.1 | 16 | 4.3 | 25.2 | 0.45 | 100 (1) 100 (7) 100 (10) % | 100 (1) 100 (7) 100 (10) % | 100 (1) 100 (7) 100 (10) % | – | – | – | O=S(=Nc1cccc(F)c1)(c1ccccc1)N1CCCCC1 (centres unmarked) [2 bc] |
| 18 | – | 19 | 47 | 2.4 | 40.4 | 0.57 | 100 (1) 100 (7) 100 (10) % | 100 (1) 100 (7) 100 (10) % | 100 (1) 100 (7) 100 (10) % | 84 | – | – | CN=S(=O)(c1ccccc1)N1CCCCC1 (centres unmarked) [2 cm] |
| 10 | – | 6.8 | 9.3 | 3.7 | 19.2 | 0.7 | 56% | 100% | 91% | 19 | signs of hydrolysis at pH 1 and 10 | – | O=S(=NC(F)(F)F)(c1ccccc1)N1CCCCC1 (centres unmarked) [2 cs, 1‐[S‐Phenyl‐N‐(trifluoromethyl)sulfonimidoyl]piperidine] |
| 33 | – | 20 | 83 | 2 | 36.3 | 0.67 | 100 (1) 100 (7) 100 (10) % | 100 (1) 100 (7) 100 (10) % | 100 (1) 100 (7) 100 (10) % | – | – | 100 | CS(=O)(=O)N=S(=O)(c1ccccc1)N1CCCCC1 (centres unmarked) [2 ea, N‐[Oxo(phenyl)(piperidin‐1‐yl)‐λ^6‐sulfanylidene]methanesulfonamide] |
